Source: ChEMBL document CHEMBL4359825, “Synthesis of novel S-linked dihydroartemisinin derivatives and evaluation of their anticancer activity” (Eur J Med Chem, 2019)
The source made the active and inactive calls. The calls are words filed in the database; no cut-off is given here.

Experiments:
PC-3 [1] = experiment: Anticancer activity against human PC3 cells assessed as cell viability measured after 72 hrs by MTT assay (reference value: 100 +/- 18.8 %); type: functional; parameters: concentration or dose not given beside the values
MDA-MB-231 [2] = experiment: Anticancer activity against human MDA-MB-231 cells assessed as cell viability measured after 72 hrs by MTT assay (reference value: 100 +/- 20.0 %); type: functional; parameters: concentration or dose not given beside the values
A-431 [3] = experiment: Anticancer activity against human A431 cells assessed as cell viability measured after 72 hrs by MTT assay (reference value: 100 +/- 11.7 %); type: functional; parameters: concentration or dose not given beside the values
HeLa = experiment: Anticancer activity against human HeLa cells assessed as cell viability measured after 72 hrs by MTT assay (reference value: 100 +/- 11.5 %); type: functional; parameters: concentration or dose not given beside the values
HepG2 [4] = experiment: Anticancer activity against human HepG2 cells assessed as cell viability measured after 72 hrs by MTT assay (reference value: 100 +/- 6.5 %); type: functional; parameters: concentration or dose not given beside the values
A549 = experiment: Anticancer activity against human A549 cells assessed as cell viability measured after 72 hrs by MTT assay (reference value: 100 +/- 9.6 %); type: functional; parameters: concentration or dose not given beside the values
LNCaP = experiment: Anticancer activity against human LNCAP cells assessed as cell viability measured after 72 hrs by MTT assay (reference value: 100 +/- 5.0 %); type: functional; parameters: concentration or dose not given beside the values
[5] = Solubility of compound in water; type: physicochemical; settings: buffer
[6] = Elimination half-life in Sprague-Dawley rat at 10 mg/kg administered as iv bolus dose by EC-HPLC analysis; type: ADME, organism-based; settings: in vivo, read-out: beta t1/2
PC-3 [7] = experiment: Cell cycle arrest in human PC3 cells assessed as accumulation at G2/M phase at 3 uM measured after 48 hrs by RNase/propidium iodide staining based flow cytometry analysis (reference value: 22.84 %); type: functional
PC-3 [8] = experiment: Effect on Pin1 expression in human PC3 cells at 0.1 to 10 uM measured after 72 hrs by Western blot analysis; type: functional, cell-based
How it was run: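 Western blot: PC-3 seeded 1.25 × 10^5/well, exposed to 0.1–10 μM for 72 h. Lysed in 2× SDS buffer and sonicated; 20–25 μg protein run on 12% SDS gel, transferred to PVDF, blocked in 5% BSA/TBST. Primary antibodies overnight, secondary 1 h; ECL detection, β-actin loading control.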

PC-3 [9] = experiment: Anticlonogenic activity against human PC3 cells assessed as reduction in colony formation at 10 uM incubated for 72 hrs supplemented with fresh medium containing measured after 15 days by colony formation assay; type: functional, cell-based
How it was run: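 Clonogenic assay: PC-3 seeded at 500 cells/well in six-well plates, allowed to adhere overnight, then treated. Medium and compound renewed every 72 h over 15 days. Colonies fixed with 3.7% formaldehyde for 20 min, stained with 0.4% crystal violet and counted. Three experiments, each in quadruplicate, expressed as fold change versus control.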

PC-3 [10] = experiment: Induction of apoptosis in human PC3 cells assessed as loss of cell morphology at 3 to 10 uM after 72 hrs by phase contrast microscopy; type: functional, cell-based
How it was run: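 PC-3 cells in exponential growth exposed to 3 or 10 μM for 72 h, washed gently with PBS, and apoptotic morphology recorded by phase-contrast microscopy.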

PC-3 [11] = experiment: Cell cycle arrest in human PC3 cells assessed as accumulation at S phase at 10 uM measured after 48 hrs by RNase/propidium iodide staining based flow cytometry analysis (reference value: 42.03 %); type: functional
PC-3 [12] = experiment: Cell cycle arrest in human PC3 cells assessed as accumulation at G0/G1 phase at 10 uM measured after 48 hrs by RNase/propidium iodide staining based flow cytometry analysis (reference value: 35.13 %); type: functional
PC-3 [13] = experiment: Cell cycle arrest in human PC3 cells assessed as accumulation at S phase at 3 uM measured after 48 hrs by RNase/propidium iodide staining based flow cytometry analysis (reference value: 42.03 %); type: functional
PC-3 [14] = experiment: Induction of apoptosis in human PC3 cells assessed as nuclear condensation at 3 to 10 uM after 72 hrs by Hoechst 33342 staining based fluorescence microscopy; type: functional, cell-based
How it was run: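 PC-3 cells treated 72 h with 3 or 10 μM, stained with Hoechst 33342 for 15 min at room temperature in the dark, washed with PBS, and nuclei examined by fluorescence microscopy for condensation.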

PC-3 [15] = experiment: Cell cycle arrest in human PC3 cells assessed as accumulation at G2/M phase at 10 uM measured after 48 hrs by RNase/propidium iodide staining based flow cytometry analysis (reference value: 22.84 %); type: functional
PC-3 [16] = experiment: Cell cycle arrest in human PC3 cells assessed as accumulation at G0/G1 phase at 3 uM measured after 48 hrs by RNase/propidium iodide staining based flow cytometry analysis (reference value: 35.13 %); type: functional
HepG2 [17] = experiment: Anticancer activity against human HepG2 cells assessed as reduction in cell viability measured after 72 hrs by MTT assay; type: functional, cell-based; settings: HepG2, 72 h
A-431 [18] = experiment: Anticancer activity against human A431 cells assessed as reduction in cell viability measured after 72 hrs by MTT assay; type: functional, cell-based; settings: A-431, 72 h
MDA-MB-231 [19] = experiment: Anticancer activity against human MDA-MB-231 cells assessed as reduction in cell viability measured after 72 hrs by MTT assay; type: functional, cell-based; settings: MDA-MB-231, 72 h
PC-3 [20] = experiment: Anticancer activity against human PC3 cells assessed as reduction in cell viability measured after 72 hrs by MTT assay; type: functional, cell-based; settings: PC-3, 72 h

Compound	Activity (PC-3 [1]) [%]	Activity (MDA-MB-231 [2]) [%]	Activity (A-431 [3]) [%]	Activity (HeLa) [%]	Activity (HepG2 [4]) [%]	Activity (A549) [%]	Activity (LNCaP) [%]	also measured
C[C@H]1[C@@H](Sc2ccc(C(=O)O)cc2)O[C@@H]2O[C@@]3(C)CC[C@H]4[C@H](C)CC[C@@H]1[C@@]24OO3	32	64	31	55	45	76	41	
C[C@H]1[C@@H](Sc2ccc3ccccc3n2)O[C@@H]2O[C@@]3(C)CC[C@H]4[C@H](C)CC[C@@H]1[C@@]24OO3	39	78	44	63	72	87	41	
CCCCCCS[C@@H]1O[C@@H]2O[C@@]3(C)CC[C@H]4[C@H](C)CC[C@@H]([C@H]1C)[C@@]24OO3	90	72	35	44	35	70	36	
COC(=O)CS[C@@H]1O[C@@H]2O[C@@]3(C)CC[C@H]4[C@H](C)CC[C@@H]([C@H]1C)[C@@]24OO3	32	98	75	79	80	91	60	
COC(=O)Cc1ccc(SC2O[C@@H]3O[C@@]4(C)CC[C@H]5[C@H](C)CC[C@@H]([C@H]2C)[C@@]35OO4)cc1 (stereo not given in full)	31	96	52	43	67	74	31	
C[C@H]1[C@H](Sc2ccc3ccccc3n2)O[C@@H]2O[C@@]3(C)CC[C@H]4[C@H](C)CC[C@@H]1[C@@]24OO3	33	90	93	87	96	100	77	
C[C@H]1[C@H](Sc2ccc([N+](=O)[O-])cc2)O[C@@H]2O[C@@]3(C)CC[C@H]4[C@H](C)CC[C@@H]1[C@@]24OO3	50	98	44	50	56	70	46	
C[C@H]1[C@@H](O)O[C@@H]2O[C@@]3(C)CC[C@H]4[C@H](C)CC[C@@H]1[C@@]24OO3 [ARTENIMOL]								solubility [5]: Soluble; half-life [6]: < 1 h
C[C@@H]1CC[C@H]2[C@@H](C)C(=O)O[C@@H]3O[C@@]4(C)CC[C@@H]1[C@]32OO4 [ARTEMISININ]								Activity (PC-3 [7]): 22.1%; Activity (PC-3 [8]): inactive; Activity (PC-3 [9]): Active; Activity (PC-3 [10]): Active; Activity (PC-3 [11]): 48.38%; Activity (PC-3 [12]): 35.55%; Activity (PC-3 [13]): 44.42%; Activity (PC-3 [14]): Active; Activity (PC-3 [15]): 16.07%; Activity (PC-3 [16]): 33.48%
CCCCS[C@@H]1O[C@@H]2O[C@@]3(C)CC[C@H]4[C@H](C)CC[C@@H]([C@H]1C)[C@@]24OO3	92	90	86	82	92	96	90	
C[C@H]1[C@@H](Sc2cccc(C(=O)O)c2)O[C@@H]2O[C@@]3(C)CC[C@H]4[C@H](C)CC[C@@H]1[C@@]24OO3	41	97	90	58	60	89	43	
C[C@H]1[C@H](Sc2ccc(Cl)cc2)O[C@@H]2O[C@@]3(C)CC[C@H]4[C@H](C)CC[C@@H]1[C@@]24OO3	70	97	42	48	42	55	37	
C[C@H]1[C@H](Sc2nnnn2C)O[C@@H]2O[C@@]3(C)CC[C@H]4[C@H](C)CC[C@@H]1[C@@]24OO3	47	75	87	95	95	89	78	
C[C@H]1[C@H](Sc2ccc(C(=O)O)cc2)O[C@@H]2O[C@@]3(C)CC[C@H]4[C@H](C)CC[C@@H]1[C@@]24OO3	84	95	58	60	64	79	47	
C[C@H]1[C@@H](Sc2nnnn2C)O[C@@H]2O[C@@]3(C)CC[C@H]4[C@H](C)CC[C@@H]1[C@@]24OO3	28	86	97	93	93	100	97	
COC(=O)CS[C@H]1O[C@@H]2O[C@@]3(C)CC[C@H]4[C@H](C)CC[C@@H]([C@H]1C)[C@@]24OO3	44	99	77	80	94	97	71	
CCCCS[C@H]1O[C@@H]2O[C@@]3(C)CC[C@H]4[C@H](C)CC[C@@H]([C@H]1C)[C@@]24OO3	33	71	47	49	52	79	47	
CCCCCCS[C@H]1O[C@@H]2O[C@@]3(C)CC[C@H]4[C@H](C)CC[C@@H]([C@H]1C)[C@@]24OO3	39	39	45	49	41	55	46	IC50 (HepG2 [17]): 10.7 µM; IC50 (A-431 [18]): 3.99 µM; IC50 (MDA-MB-231 [19]): 3.94 µM; IC50 (PC-3 [20]): 5.8 µM
C[C@H]1[C@@H](Sc2ccc(Cl)cc2)O[C@@H]2O[C@@]3(C)CC[C@H]4[C@H](C)CC[C@@H]1[C@@]24OO3	99	70	36	41	36	52	37	
